From ChEMBL document CHEMBL5247621, “From dopamine 4 to sigma 1: Synthesis, SAR and biological characterization of a piperidine scaffold of σ1 modulators” (Eur J Med Chem, 2022)

Tests used:
[1] = target: T1, Sigma non-opioid intracellular receptor 1 (Homo sapiens, UniProt Q99720); assay: Displacement of [3H] Pentazocine from sigma 1 receptor in HEK293 cell membrane; format: cell membranes
D(4) dopamine receptor = target: T2, D(4) dopamine receptor (Homo sapiens, UniProt P21917); assay: Displacement of [3H]N-methylspiperone from D4 receptor in HEK293 cell membrane; format: cell membranes
T2 sequence (P21917 whole entry): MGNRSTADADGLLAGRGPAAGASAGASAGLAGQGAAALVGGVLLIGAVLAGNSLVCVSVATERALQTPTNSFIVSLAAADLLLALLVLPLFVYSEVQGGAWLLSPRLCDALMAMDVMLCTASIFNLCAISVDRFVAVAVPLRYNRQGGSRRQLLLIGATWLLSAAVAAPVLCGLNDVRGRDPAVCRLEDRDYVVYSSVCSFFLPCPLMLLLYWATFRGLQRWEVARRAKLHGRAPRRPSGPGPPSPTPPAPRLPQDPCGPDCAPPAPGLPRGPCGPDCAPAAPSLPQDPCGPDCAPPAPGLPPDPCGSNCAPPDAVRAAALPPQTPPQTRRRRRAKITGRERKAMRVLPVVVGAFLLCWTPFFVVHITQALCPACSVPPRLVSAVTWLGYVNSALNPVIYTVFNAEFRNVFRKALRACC

[2] = target: T3, D(4) dopamine receptor (Homo sapiens) (UniProt P21917); assay: Displacement of [3H]N-methylspiperone from D4 receptor in HEK293 cell membrane assessed as inhibition constant at 10 uM relative to control; format: cell membranes; set-up: scale not given: the % may be the effect or the level left
T3 sequence (whole entry): T2 sequence (P21917 whole entry)

D(1A) dopamine receptor = D(1A) dopamine receptor (Homo sapiens, UniProt P21728); assay: Displacement of [3H]SCH23390 from D1 receptor in HEK293 cell membrane assessed as inhibition constant; format: cell membranes
Outline: (§1)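 Competitive radioligand binding in membranes harvested from HEK293 cells, with one radioligand per target: [3H]N-methylspiperone for D2, D3 and D4; [3H]SCH23390 for D1 and D5; [3H]pentazocine for σ1; [3H]DTG for σ2. Ki derived from inhibition of binding, each run in triplicate.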

[3] = target: Sigma intracellular receptor 2 (Homo sapiens, UniProt Q5BJF2); assay: Displacement of [3H]DTG from sigma-2 receptor in HEK293 cell membrane assessed as inhibition constant; format: cell membranes; outline: as §1
[4] = Plasma protein binding in mouse assessed as unbound fraction; format: ADME
Outline: (§2)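 Plasma protein binding by equilibrium dialysis in human or mouse plasma, reported as fraction unbound (fu).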

[5] = Plasma protein binding in human assessed as unbound fraction; format: ADME, cell-free; outline: as §2
[6] = Half life in mouse brain at 5 mg/kg, ip measured after 24 hrs; format: ADME, organism-based; conditions: in vivo
Outline: (§3)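 Discrete mouse study, single intraperitoneal dose of 5 mg/kg in 10% DMSO/10% Cremophor EL/30% PEG400/50% water. Plasma and brain concentrations followed over 24 h. Parameters estimated by non-compartmental analysis.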

[7] = Tmax in mouse plasma at 5 mg/kg, ip measured after 24 hrs; format: ADME, organism-based; conditions: in vivo; outline: as §3
[8] = Ratio of free drug concentration in mouse brain to plasma at 5 mg/kg, ip measured after 5 hrs; format: ADME, organism-based; conditions: read-out: K(p,uu,brain)
Outline: (§4)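 Mice received 5 mg/kg IP in 10% DMSO/10% Cremophor EL/30% PEG400/50% water. Kp,uu is free brain over free plasma concentration at 1 h and 5 h. Free levels are corrected with unbound fractions measured in mouse plasma protein binding and in mouse brain homogenate binding.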

[9] = Cmax in mouse plasma at 5 mg/kg, ip measured after 24 hrs; format: ADME, organism-based; set-up: dose 5 mg/kg, time 24 hrs, route ip; conditions: in vivo; outline: as §3
[10] = AUC(infinity) in mouse brain at 5 mg/kg, ip measured after 24 hrs; format: ADME, organism-based; set-up: dose 5 mg/kg, time 24 hrs, route ip; outline: as §3
[11] = Mean residence time in mouse brain at 5 mg/kg, ip measured after 24 hrs; format: ADME, organism-based; conditions: in vivo; outline: as §3
[12] = Ratio of total drug concentration in mouse brain to plasma at 5 mg/kg, ip measured after 1 hr; format: ADME, organism-based
Outline: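 Mice received 5 mg/kg IP in 10% DMSO/10% Cremophor EL/30% PEG400/50% water. Kp is total brain concentration divided by total plasma concentration, taken at 1 h and 5 h post-dose.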

D(1B) dopamine receptor = D(1B) dopamine receptor (Homo sapiens, UniProt P21918); assay: Displacement of [3H]SCH23390 from D5 receptor in HEK293 cell membrane assessed as inhibition constant; format: cell membranes; outline: as §1
[13] = Tmax in mouse brain at 5 mg/kg, ip measured after 24 hrs; format: ADME, organism-based; conditions: in vivo; outline: as §3
[14] = Mean residence time in mouse plasma at 5 mg/kg, ip measured after 24 hrs; format: ADME, organism-based; conditions: in vivo; outline: as §3
[15] = Ratio of free drug concentration in mouse brain to plasma at 5 mg/kg, ip measured after 1 hr; format: ADME, organism-based; outline: as §4
[16] = AUC(infinity) in mouse plasma at 5 mg/kg, ip measured after 24 hrs; format: ADME, organism-based; set-up: dose 5 mg/kg, time 24 hrs, route ip; conditions: in vivo; outline: as §3
[17] = Half life in mouse plasma at 5 mg/kg, ip measured after 24 hrs; format: ADME, organism-based; conditions: in vivo; outline: as §3
[18] = Cmax in mouse brain at 5 mg/kg, ip measured after 24 hrs; format: ADME, organism-based; set-up: time 24 hrs, dose 5 mg/kg, route ip; outline: as §3
[19] = target: T1, Sigma non-opioid intracellular receptor 1; assay: Binding affinity to sigma 1 receptor in human Jurkat cells; format: cell-based
[20] = target: T1, Sigma non-opioid intracellular receptor 1; assay: Displacement of [3H] Pentazocine from sigma 1 receptor in HEK293 cell membrane assessed as inhibition constant relative to control; format: cell membranes; set-up: scale not given: the % may be the effect or the level left; outline: as §1
D(2) dopamine receptor = D(2) dopamine receptor (Homo sapiens, UniProt P14416); assay: Displacement of [3H]N-methylspiperone from D2 receptor in HEK293 cell membrane assessed as inhibition constant; format: cell membranes; outline: as §1
D(3) dopamine receptor = D(3) dopamine receptor (Homo sapiens, UniProt P35462); assay: Displacement of [3H]N-methylspiperone from D3 receptor in HEK293 cell membrane assessed as inhibition constant; format: cell membranes; outline: as §1
[21] = Intrinsic clearance in human liver microsomes; format: ADME, Microsome; conditions: read-out: CLH
Outline: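 Intrinsic clearance measured in human liver microsomes. Hepatic clearance predicted from it with the well-stirred organ model, binding terms excluded.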

Sigma intracellular receptor 2, sequence (Q5BJF2 whole entry): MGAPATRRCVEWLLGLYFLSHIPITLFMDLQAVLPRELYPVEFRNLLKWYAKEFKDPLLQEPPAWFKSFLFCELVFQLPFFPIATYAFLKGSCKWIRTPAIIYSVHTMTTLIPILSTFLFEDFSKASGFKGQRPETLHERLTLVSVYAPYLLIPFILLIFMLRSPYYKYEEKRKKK
D(3) dopamine receptor, sequence (P35462 whole entry): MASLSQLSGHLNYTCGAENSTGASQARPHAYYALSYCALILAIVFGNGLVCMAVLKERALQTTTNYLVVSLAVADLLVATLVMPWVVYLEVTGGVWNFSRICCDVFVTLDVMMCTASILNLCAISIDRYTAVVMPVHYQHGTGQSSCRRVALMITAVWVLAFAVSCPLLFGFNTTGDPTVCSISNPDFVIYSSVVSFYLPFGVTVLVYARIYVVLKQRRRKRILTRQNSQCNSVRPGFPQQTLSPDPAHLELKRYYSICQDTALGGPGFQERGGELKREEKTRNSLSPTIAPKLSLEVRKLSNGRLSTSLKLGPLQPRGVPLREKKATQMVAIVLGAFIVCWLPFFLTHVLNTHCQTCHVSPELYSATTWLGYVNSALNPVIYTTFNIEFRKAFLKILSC
D(1A) dopamine receptor, sequence (P21728 whole entry): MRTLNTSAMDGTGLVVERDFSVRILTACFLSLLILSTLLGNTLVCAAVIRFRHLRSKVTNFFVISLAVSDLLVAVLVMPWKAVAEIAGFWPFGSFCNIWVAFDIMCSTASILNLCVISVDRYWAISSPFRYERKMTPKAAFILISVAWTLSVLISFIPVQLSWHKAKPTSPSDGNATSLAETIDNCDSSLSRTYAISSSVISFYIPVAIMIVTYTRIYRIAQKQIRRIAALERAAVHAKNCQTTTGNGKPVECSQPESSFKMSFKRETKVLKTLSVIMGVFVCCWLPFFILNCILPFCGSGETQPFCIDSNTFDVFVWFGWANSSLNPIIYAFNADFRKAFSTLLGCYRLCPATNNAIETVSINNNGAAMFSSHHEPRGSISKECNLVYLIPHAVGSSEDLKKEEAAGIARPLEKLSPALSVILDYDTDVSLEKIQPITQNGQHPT
T1 sequence (Q99720 whole entry): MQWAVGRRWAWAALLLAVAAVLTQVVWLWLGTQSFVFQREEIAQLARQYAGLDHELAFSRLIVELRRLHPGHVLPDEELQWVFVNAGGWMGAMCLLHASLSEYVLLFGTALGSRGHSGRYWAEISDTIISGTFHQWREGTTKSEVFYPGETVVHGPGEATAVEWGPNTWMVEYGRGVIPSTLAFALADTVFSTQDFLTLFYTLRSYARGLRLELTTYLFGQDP
D(1B) dopamine receptor, sequence (P21918 whole entry): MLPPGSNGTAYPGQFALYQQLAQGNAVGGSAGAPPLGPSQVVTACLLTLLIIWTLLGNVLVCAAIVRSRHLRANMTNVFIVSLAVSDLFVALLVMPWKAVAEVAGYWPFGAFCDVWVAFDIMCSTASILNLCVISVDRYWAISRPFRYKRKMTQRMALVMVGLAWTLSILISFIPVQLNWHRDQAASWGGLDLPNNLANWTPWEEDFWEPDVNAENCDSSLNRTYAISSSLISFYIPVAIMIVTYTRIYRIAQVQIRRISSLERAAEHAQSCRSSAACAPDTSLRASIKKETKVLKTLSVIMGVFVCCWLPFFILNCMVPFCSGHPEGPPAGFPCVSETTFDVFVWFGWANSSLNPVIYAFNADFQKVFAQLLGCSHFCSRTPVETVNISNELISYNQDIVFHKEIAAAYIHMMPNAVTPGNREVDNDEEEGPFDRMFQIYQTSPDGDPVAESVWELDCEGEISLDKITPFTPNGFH
D(2) dopamine receptor, sequence (P14416 whole entry): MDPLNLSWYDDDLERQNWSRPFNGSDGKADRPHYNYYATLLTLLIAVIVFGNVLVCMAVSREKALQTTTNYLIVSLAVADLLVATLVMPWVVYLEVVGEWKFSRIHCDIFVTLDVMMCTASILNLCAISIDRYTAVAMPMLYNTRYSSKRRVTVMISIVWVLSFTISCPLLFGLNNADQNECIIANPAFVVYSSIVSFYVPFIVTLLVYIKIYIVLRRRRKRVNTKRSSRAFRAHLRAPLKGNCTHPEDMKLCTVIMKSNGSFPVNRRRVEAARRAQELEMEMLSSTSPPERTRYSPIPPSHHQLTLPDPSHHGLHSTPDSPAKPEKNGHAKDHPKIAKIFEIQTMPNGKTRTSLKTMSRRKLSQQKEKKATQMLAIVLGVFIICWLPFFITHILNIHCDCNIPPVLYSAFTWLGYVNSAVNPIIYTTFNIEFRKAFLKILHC

## FC(F)(F)Oc1cccc(CO[C@H]2CCCN(Cc3cn4ccccc4n3)C2)c1
[1]; read-out: Ki
  Ki: 35 nM

## c1ccc(OC[C@@H]2CN(Cc3ccc4[nH]ccc4c3)CCO2)cc1
[1]; read-out: Ki
  Ki: 44 nM
D(4) dopamine receptor; read-out: Ki
  Ki: 3.3 nM

## Fc1ccc2c(CN3CCC(F)(F)[C@H](CCc4ccccc4)C3)c[nH]c2c1
[1]; read-out: Ki
  Ki: 52 nM
D(4) dopamine receptor; read-out: Ki
  Ki: 3.5 nM

## Cc1ccccc1CO[C@H]1CCCN(Cc2cn3ccccc3n2)C1
[1]; read-out: Ki
  Ki: 503 nM
[2]
  Activity: 60%

## Cc1c(Cl)cccc1NC(=O)CN1CCC2(CCCN2Cc2ccc(F)c(F)c2)C1 (stereo unspecified)
[1]; read-out: Ki
  Ki: 14 nM
D(1A) dopamine receptor
  Ki: > 10000 nM
[3]
  Ki: 43 nM
D(4) dopamine receptor; read-out: Ki
  Ki: 1700 nM

## Fc1cc(COC2CCN(Cc3cn4ccccc4n3)CC2)ccc1Cl
[1]; read-out: Ki
  Ki: 2.3 nM

## Cn1cnc2cc(CN3CCC(OCc4ccc(Cl)c(F)c4)CC3)ccc21
[4]
  Fu: 75%
[5]
  Fu: 13%
[1]; read-out: Ki
  Ki: 31 nM
[2]
  Activity: 48%

## Fc1ccc(COC2CCN(Cc3ccc4[nH]cnc4c3)CC2)cc1F
[6]
  t1/2: 9.11 h
[7]
  Tmax: 0.28 h
[8]
  Kp uu at 5 h: 6.44
[9]
  Cmax: 527 ng/mL
[10]
  AUC(0-inf): 4560 ng·h/mL
[11]
  MRT: 8.43 h
[12]
  Kp: 2.78
D(1B) dopamine receptor
  Ki: > 10000 nM
[13]
  Tmax: 0.56 h
[14]
  MRT: 2.12 h
[1]; read-out: Ki
  Ki: 8.3 nM
[15]
  K(p,uu,brain): 1.59
D(1A) dopamine receptor
  Ki: > 10000 nM
[3]
  Ki: 166 nM
[16]
  AUC: 952 ng·h/mL
[17]
  t1/2: 2.14 h
[18]
  Cmax: 860 ng/mL
[19]
  Ki: 12 nM

## Cc1csc(OC[C@@H]2CN(Cc3cn4ccccc4n3)CCO2)n1
[20]
  Activity: 6%
D(4) dopamine receptor; read-out: Ki
  Ki: 1560 nM

## Cc1cccc(CO[C@H]2CCCN(Cc3cc4ccc(Cl)cc4[nH]3)C2)n1
[1]; read-out: Ki
  Ki: 52 nM

## FC(F)(F)c1cccc(COC2CCN(Cc3cc4ccc(Cl)cc4[nH]3)CC2)c1
[1]; read-out: Ki
  Ki: 14 nM
D(4) dopamine receptor; read-out: pKi (converted)
  Ki: 209 nM

## Cc1ccccc1CO[C@H]1CCCN(Cc2ccc3c(cnn3C)c2)C1
[4]
  Fu: 8.8%
[5]
  Fu: 4.3%
[1]; read-out: Ki
  Ki: 37 nM
[2]
  Activity: 65%
D(1A) dopamine receptor
  Ki: > 10000 nM
[3]
  Ki: 239 nM

## COc1ccc(CN2CCO[C@H](COc3ccccc3)C2)cc1F
[1]; read-out: Ki
  Ki: 41 nM
D(4) dopamine receptor; read-out: Ki
  Ki: 5 nM

## Cc1c(Cl)cccc1NC(=O)CN1CCC2(CCCN(Cc3ccc(F)c(F)c3)C2)C1 (stereo unspecified)
[1]; read-out: Ki
  Ki: 19 nM
[2]
  Activity: 23%

## Cc1cccc(CO[C@H]2CCCN(Cc3ccc4c(cnn4C)c3)C2)n1
[1]; read-out: Ki
  Ki: 1280 nM
[2]
  Activity: 23%

## Fc1ccc(CN2CCCC23CCN(Cc2cn4ccccc4n2)C3)cc1F (stereo unspecified)
[4]
  Fu: 30.2%
[5]
  Fu: 2.7%
[1]; read-out: Ki
  Ki: 3.6 nM
[2]
  Activity: -0.7%
D(1A) dopamine receptor
  Ki: > 10000 nM
[3]
  Ki: 23 nM

## Cc1c(Cl)cccc1NC(=O)CN1CCC(OCc2ccc(Cl)c(F)c2)CC1
[1]; read-out: Ki
  Ki: 97 nM

## FC(F)(F)c1cccc(COC2CCN(Cc3cn4ccccc4n3)CC2)c1
[4]
  Fu: 8.8%
[5]
  Fu: 2.2%
[1]; read-out: Ki
  Ki: 3.5 nM
D(4) dopamine receptor; read-out: Ki
  Ki: 175 nM

## Cc1cccc(CO[C@H]2CCCN(Cc3cn4ccccc4n3)C2)n1
[20]
  Activity: 39%
[2]
  Activity: 23%

## Cn1ncc2cc(CN3CCO[C@H](COc4ccc(F)c(F)c4)C3)ccc21
[1]; read-out: Ki
  Ki: 23 nM
D(4) dopamine receptor; read-out: Ki
  Ki: 28 nM

## Cc1csc(OC[C@@H]2CN(Cc3cc4ccc(Cl)cc4[nH]3)CCO2)n1
[1]; read-out: Ki
  Ki: 388 nM
D(4) dopamine receptor; read-out: Ki
  Ki: 169 nM

## Fc1ccc(COC2CCN(Cc3cc4ccc(Cl)cc4[nH]3)CC2)cc1F
[5]
  Fu: < 0.3%
[1]; read-out: Ki
  Ki: 8.1 nM

## Fc1ccc(CN2CCCC3(CCN(Cc4cc5ccc(Cl)cc5[nH]4)C3)C2)cc1F (stereo unspecified)
D(2) dopamine receptor
  Ki: > 10000 nM
D(1B) dopamine receptor
  Ki: > 10000 nM
[1]; read-out: Ki
  Ki: 7.1 nM
[2]
  Activity: 39%
D(1A) dopamine receptor
  Ki: 1530 nM
[3]
  Ki: 30 nM
D(3) dopamine receptor
  Ki: 345 nM

## Cc1cc(NC(=O)CN2CCC3(CCCN3Cc3ccc(F)c(F)c3)C2)ccc1F (stereo unspecified)
D(1B) dopamine receptor
  Ki: > 10000 nM
[1]; read-out: Ki
  Ki: 16 nM
[2]
  Activity: 14%
D(1A) dopamine receptor
  Ki: > 10000 nM
[3]
  Ki: 47 nM
D(3) dopamine receptor
  Ki: 512 nM

## COc1ccc(CN2CCC[C@H](OCc3cccc(F)c3)C2)cc1F
[1]; read-out: Ki
  Ki: 4.3 nM

## Fc1ccc(COC2CCN(Cc3ncc4ccccn34)CC2)cc1F
[1]; read-out: Ki
  Ki: 143 nM

## Fc1cccc(CO[C@H]2CCCN(Cc3cn4ccccc4n3)C2)c1
[1]; read-out: Ki
  Ki: 490 nM
D(4) dopamine receptor; read-out: Ki
  Ki: 1210 nM

## FC(F)(F)c1cccc(COC2CCN(Cc3ccc4[nH]cnc4c3)CC2)c1
D(1B) dopamine receptor
  Ki: > 10000 nM
D(1A) dopamine receptor
  Ki: > 10000 nM
[3]
  Ki: 73 nM

## COc1ccc(CN2CCC[C@H](OCc3ccc(C)cc3)C2)cc1F
[4]
  Fu: 2.5%
[5]
  Fu: 1.3%
[1]; read-out: Ki
  Ki: 5.5 nM

## Fc1cc(COC2CCN(Cc3ccc4[nH]ncc4c3)CC2)ccc1Cl
[4]
  Fu: 6.5%
[5]
  Fu: 7%
[1]; read-out: Ki
  Ki: 0.7 nM
[21]
  CLint scaled: 26.3 mL/min/kg

## Cn1cnc2cc(CN3CCC(OCc4cccc(C(F)(F)F)c4)CC3)ccc21
[1]; read-out: Ki
  Ki: 12 nM

## Fc1ccc(CN2CCCC23CCN(Cc2cc4ccc(Cl)cc4[nH]2)C3)cc1F (stereo unspecified)
D(2) dopamine receptor
  Ki: > 10000 nM
D(1B) dopamine receptor
  Ki: > 10000 nM
[1]; read-out: Ki
  Ki: 5.5 nM
[1]; read-out: pKi (converted)
  Ki: 5.37 nM
D(1A) dopamine receptor
  Ki: 2370 nM
[3]
  Ki: 23 nM
D(3) dopamine receptor
  Ki: 118 nM
D(4) dopamine receptor; read-out: Ki
  Ki: 268 nM
